HSF1 inhib: HSF1 inhibitors in luciferase reporter cells, primary screen, cell-based, NIH3T3, luminescence. AID 2098, 2009. activity change, negative = inhibition, % at 7.5 µM (by protocol). 300,000 compounds, 0.77% hits. NIH3T3-HGL HSE-luciferase, MG132-induced, luminescence 8 h; active compounds read low;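 active means more than half of replicate wells show activity change below -50%, luminescence cut by over half; inconclusive means some wells, but at most half, below -50%; inactive means no replicate well below -50%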;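 further: luciferase reports HSF-1 transcriptional activity via heat shock element; 0% = median of DMSO wells and -100% = zero luminescence signal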
HSF1 activator: HSF-1 activators, primary screen, NIH3T3-HGL cells, MG132 stress, luminescence, single point; 300,000 compounds, 1.7% hits; activation, % at 9 µM; NIH3T3-HGL HSF-1 luciferase reporter, 8 h; 100% = twice DMSO control signal;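 active means mean replicate activation of at least 50% with a set share of replicates each reaching 50%; inconclusive means only one of those two conditions met; inactive means mean below 50% and too few replicates reaching it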;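 further: 0% = median of the neutral control wells and 100% = twice that signal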
DNA FID counter: compounds displacing fluorescent DNA intercalator, primary screen, artefact control for HCV NS3 helicase inhibitor project, biochemical, FID fluorescence; DNA fluorescent intercalator displacement; inhibition, % at 7.9 µM; 290,000 compounds, 0.17% hits; in the data active means inhibition above about 37%;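 further: 0% = vehicle and 100% = reference compound; higher means more ethidium bromide displaced from hairpin DNA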
core dimer inh: inhibitors of HCV core protein dimerization, primary screen, biochemical, TR-FRET, high-throughput; TR-FRET GST/Flag-core106 dimerization, 1536-well; inhibition, % at 5 µM; 300,000 compounds, 0.33% hits; AID 1899, 2009;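 active means inhibition above the mean of all tested compounds plus 3 SD, set per screening campaign, cut at about 45% in these data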
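assay system = GST-tagged and Flag-tagged HCV core protein residues 1-106 | controls = unlabelled core106 and no-GST-core106 wells | incubation = compound-protein-antibody incubation 4 h at 22.5 °C | probe or stimulus = Eu donor and XL665 acceptor anti-tag antibodies | read-out = % inhibition based on acceptor/donor emission ratio | signal = TR-FRET 671 and 617 nm emission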
NS3 helicase inh: inhibitors of HCV NS3 helicase, primary screen, biochemical, Cy5 molecular beacon fluorescence. Hepatitis C virus NS3 helicase. NS3 helicase DNA unwinding. inhibition, % at 10.9 µM. 290,000 compounds, 0.56% hits;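 active means inhibition above the mean of all tested compounds plus 3 SD, set per campaign, cut at about 35% in these data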;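 further: 0% = DMSO wells and 100% = thioflavine S control wells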
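assay system = NS3 helicase fragment of HCV | buffer or medium = MOPS pH 6.5, MgCl2, DTT, Tween20, BSA | timing = 60 min unwinding reaction at 25 °C after ATP addition | signal = Cy5 beacon fluorescence read at start and 1 h | read-out basis = % inhibition of unwinding | control set = low DMSO, high thioflavine S at 110 µM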
HSP90 refold inh: HSP90 inhibitors, primary screen, cell lysate, luminescence | inhibition, % at 5.6 µM | Rabbit reticulocyte lysate, luciferase refolding luminescence, 3 h | AID 1789, 2009 | 290,000 compounds, 0.91% hits | Heat shock protein HSP 90 (rabbit reticulocyte lysate; luciferase refolding);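 active means inhibition above the screen-wide mean plus 3 SD, computed separately per campaign, cut at about 16% in these data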;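 further: 0% = DMSO wells and 100% = 60 µM geldanamycin wells; inhibitors lower the luminescence because luciferase stays unfolded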
* hit, by the source's call; ? = inconclusive; . = no result given. Rows were chosen to be rich in hits. Some 3.9% of all compounds tested hit in one or more screens of this group.

SMILES | HSF1 inhib | HSF1 activator | DNA FID counter | core dimer inh | NS3 helicase inh | HSP90 refold inh
COc1ccc([N+](=O)[O-])cc1NC(=O)C(C)OC(=O)c1cccnc1 (stereo unspecified) | 0.1 | 10.5 | -6.7 | -4.5 | 9.9 | 3.7
COC(=O)c1ccc2nc(Nc3nc4c(F)cc(F)cc4s3)sc2c1 | -87.8* | -90.1 | -4.9 | -11.6 | 22.6 | 77.3*
CCN1CC(CN(C)Cc2nc(-c3ccc(OC)c4ccccc34)oc2C)CC1=O (stereo unspecified) | -4.9 | 1.9 | -5.2 | -0.8 | 8.3 | 3.4
Cc1nc(N2CCN(S(=O)(=O)c3ccc(Br)cc3)CC2)c2c(C)c(C)sc2n1 | 10.1 | 2.4 | 7.8 | 9.5 | 3.5 | 2.3
COc1ccc(-c2nc3n(n2)C(c2ccccc2)C2=C(CCCC2=O)N3)cc1OC (stereo unspecified) | -56.8* | -68.4 | -9.4 | -3.0 | -2.4 | 7.0
CCC1=NN(C(=O)Cc2ccc([N+](=O)[O-])cc2)C(O)(C(F)(F)F)C1 (stereo unspecified) | -2.8 | 6.5 | 4.2 | -2.2 | 15.6 | 6.2
COC(=O)Nc1cc(C(=O)c2ccc(Cl)cc2Cl)c[nH]1 | 0.1 | 8.5 | -6.2 | -9.6 | 9.7 | -0.4
CCOc1ccc(N=C2SC(C(=O)Nc3ccccc3C#N)C(N)=C2C(=O)Nc2ccc(Cl)cc2)cc1 (stereo unspecified) | -2.1 | -3.3 | 2.3 | 54.7* | 5.4 | 9.2
O=C1NC(=S)S/C1=C/c1ccc(OC(=O)c2ccco2)cc1 | 19.0 | 55.0* | -3.6 | -6.6 | 21.4 | -4.4
Cc1ccc(NC2c3ncccc3C(=O)N2C2CCCCC2)cc1 (stereo unspecified) | 33.7 | 66.7* | -21.4 | 3.3 | 8.0 | 4.8
CC(C)CC(OC(=O)c1nsc(Cl)c1Cl)C(=O)NC1CCCC1 (stereo unspecified) | -2.2 | -16.5 | -34.6 | -6.2 | -10.2 | 4.2
Cc1cccc2cc3c(N)c(C(=O)N4CCOCC4)sc3nc12 | 36.1 | 81.2* | -9.1 | -22.9 | -0.7 | 0.5
COc1ccc(/C=C/C(=O)c2ccc(OC)cc2OC)c(OC)c1 | 17.5 | 33.7 | -14.6 | -2.5 | 9.8 | 3.7
CC(NC(=O)/C(C#N)=C/c1ccc([N+](=O)[O-])o1)c1ccccc1 (stereo unspecified) | -62.2* | -66.3 | -10.9 | 2.7 | 14.4 | 15.3
CCOC(=O)C(=O)Nc1cc([N+](=O)[O-])ccc1C | -5.1 | 9.0 | 2.8 | -14.9 | -3.7 | -2.6
Cc1ccc(C(=O)NC2CCCN(c3ccc(C(F)(F)F)cn3)C2)cn1 (stereo unspecified) | 12.4 | 53.7* | -29.7 | -6.4 | -2.0 | 1.8
O=C(CSc1nnc(COc2ccc3c(c2)CCCC3)o1)Nc1ccc(F)cc1 | -58.0* | -67.1 | -3.3 | 0.3 | 3.4 | 2.4
CCN(CC)c1ncccc1C(=O)NCc1cccs1 | -2.3 | 2.1 | -3.8 | -1.6 | -0.1 | -2.0
CN(CC(=O)NCc1ccncc1)S(=O)(=O)c1ccc2ccccc2c1 | -2.2 | 10.9 | -6.2 | -2.2 | 1.3 | 2.1
C(/C=C/c1ccccn1)=C\c1ccccc1 | 21.7 | 60.9* | . | -11.1 | . | .
Cc1cc(NC(=S)NC(=O)/C=C/c2ccc(S(=O)(=O)N3CCOCC3)cc2)ccc1Br | 84.7 | 100.4* | -13.3 | 19.9 | -11.6 | -2.6
O=C(COc1ccc(Cl)cc1)NCCCNC(=O)c1ccccn1 | 30.2 | 83.9* | -19.1 | -1.0 | 7.5 | 5.6
COc1ccc(C2C3=C(CCCC3=O)Nc3nc(-c4cc(OC)c(OC)c(OC)c4)nn32)cc1OC (stereo unspecified) | 1.4 | 7.1 | -26.4 | 1.6 | -5.7 | -0.8
COc1cccc(OC)c1OC(=O)/C=C/c1ccc(C)o1 | -5.7 | -1.4 | -29.1 | 6.3 | -7.3 | -3.1
O=C1NC(c2ccc(Cl)cc2)Nc2ccccc21 (stereo unspecified) | 30.1 | 70.1* | -5.3 | 2.1 | 10.5 | 1.0
SMILES | HSF1 inhib | HSF1 activator | DNA FID counter | core dimer inh | NS3 helicase inh | HSP90 refold inh
COc1ccc(NC(=O)c2ccc(-n3cnnn3)cc2)c([N+](=O)[O-])c1 | -11.1 | 3.7 | 1.8 | 21.3 | 1.9 | -2.5
NC(=O)c1ccccc1NC(=O)c1ccc2ccccc2c1 | 46.4 | 66.1* | -1.5 | 3.9 | 29.8 | 3.5
COc1ccc(N2C(=O)C3CCCN3C2c2cccc(F)c2)cc1Cl (stereo unspecified) | -2.6 | 9.2 | -7.1 | 0.7 | -5.3 | 0.8
O=C(O)c1cc(-c2c[nH]c3ccccc23)nc2ccc3ccccc3c12 | -67.9* | -75.1 | -18.8 | 8.3 | 11.3 | 1.6
O=C1N/C(=N\S(=O)(=O)Cc2ccccc2)S/C1=C/c1cc([N+](=O)[O-])ccc1O | 1.3 | -4.1 | -6.9 | 7.0 | 17.4 | 4.1
Fc1ccccc1N1CCN(Cc2nc(-c3ccccc3)no2)CC1 | -2.6 | -13.1 | -10.1 | 3.8 | -5.0 | -0.2
NS(=O)(=O)c1ccc(CCNCC#Cc2ccccc2)cc1 | -70.9* | -75.6 | 10.7 | -2.1 | -11.1 | -1.3
COc1ccc(Nc2cc(C(=O)NCCCN3CCN(C)CC3)c3ccccc3n2)cc1 | -27.0 | -31.7 | 40.9* | -10.5 | -25.9 | 0.4
Cc1cc(N=Nc2ccc(Cl)cc2)cc(CN2CCCC2)c1O | -60.5* | -68.7 | 7.0 | -7.2 | -50.0 | 1.7
CS(=O)(=O)N1CCN(c2nc3ccc(Cl)cc3s2)CC1 | 9.8 | 32.9 | -0.8 | 0.9 | -3.7 | -2.7
CCc1ccccc1NC(=O)CC(c1ccc(OC)cc1)n1cccc1 (stereo unspecified) | 30.1 | 81.2* | -9.5 | 12.2 | 0.1 | -3.2
COc1cc(/C=C/C(C)=O)cc(OC)c1OC | 0.9 | 11.2 | 0.6 | -6.4 | -0.5 | 4.5
Cc1ccc(S(=O)(=O)NCc2ccc(C(=O)NCCN(Cc3ccccc3)C(C)C)cc2)cc1 | 0.3 | 9.9 | 38.9* | -3.6 | -32.0 | 0.1
c1ccc(-c2cc(NCCN3CCCCC3)c3ccccc3n2)cc1 | 1.6 | 28.7 | 73.8* | -6.2 | 18.0 | 0.8
CC(C)c1ccc(S(=O)(=O)N2CCC(C(=O)NCC3(N(C)C)CCCCC3)CC2)cc1 | -3.0 | -2.4 | 18.3 | -2.4 | -52.7 | -2.2
Cc1cc2nc(N3C(=O)CNC3=S)sc2cc1C | 19.6 | 49.3 | -6.7 | 2.2 | 11.9 | 3.1
Cc1cccc(OCCCC(=O)NCC(=O)Nc2cccc(C)c2C)c1 | -1.9 | -10.7 | -21.9 | 3.7 | 3.2 | 2.1
Cc1cc(C)cc(NC(=O)Cn2c(SCc3cc(C)ccc3C)nc3ccncc32)c1 | . | . | 8.0 | . | -61.7 | 16.1*
CCOc1ccc(S(=O)(=O)NCCC(=O)OC(C)C(=O)N2CCc3ccccc32)cc1 (stereo unspecified) | 15.1 | 56.1* | -38.4 | 8.3 | -13.0 | -2.8
CN(CC(=O)Nc1cccc(F)c1)C(=O)c1cc(-c2ccco2)nc2ccccc12 | -8.0 | 2.7 | . | 59.3* | . | .
